zfTRPN1 agonist: activates the zebrafish TRPN1 channel | 220,000 compounds, 0.18% hits | HEK293 zebrafish TRPN1-YFP, Fluo-8 calcium fluorescence; 100% = response to 87 µM carbachol | activation, % at 3 µM | AID 1424;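 active = activation above its plate's cutoff, the mean activation of test wells on that plate plus 3 SD, cut at about 19% in these data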
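Material: zebrafish TRPN1-YFP in HEK293 cells; Doses: single test compound dose, 3 µM nominal, 0.3% DMSO; Timing: dye loading 1 h at 37 °C, then 30 min room temperature; Technique: intracellular calcium fluorescence with Fluo-8; Benchmarks: high carbachol 87 µM, low DMSO alone.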
OX1R antag-1: blocks the human orexin 1 receptor | inhibition, % at 5 µM | 330,000 compounds, 0.43% hits | O43613 | CHO/OX1R cells, Fluo-8 calcium fluorescence, orexin A;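 active = inhibition above its plate's threshold, mean inhibition of all tested compounds on the plate plus 3 SD, cut at about 37% in these data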
Target sequence (O43613 whole entry, looked up): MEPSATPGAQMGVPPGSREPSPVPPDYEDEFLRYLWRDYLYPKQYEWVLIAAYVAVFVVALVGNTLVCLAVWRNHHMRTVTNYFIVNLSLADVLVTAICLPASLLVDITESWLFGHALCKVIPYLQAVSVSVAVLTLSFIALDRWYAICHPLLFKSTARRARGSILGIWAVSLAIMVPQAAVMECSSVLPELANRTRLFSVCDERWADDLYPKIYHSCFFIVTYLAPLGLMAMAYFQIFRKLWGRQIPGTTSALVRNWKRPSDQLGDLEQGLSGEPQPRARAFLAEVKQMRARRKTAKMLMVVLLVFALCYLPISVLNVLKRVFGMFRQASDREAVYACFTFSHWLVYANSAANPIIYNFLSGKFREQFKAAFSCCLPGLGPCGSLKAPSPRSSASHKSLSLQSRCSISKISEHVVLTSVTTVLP
OX1R antag-2: antagonists of human orexin 1 receptor (OX1R); OX1R-expressing cells, FRET antagonist read-out; inhibition, % at 6.6 µM; AID 485270; 330,000 compounds, 1.8% hits; in the data active = inhibition mostly above about 38%, no sharp cut-off; inactive = mostly below about 40%
TRPML3 agonist: activates the human TRPML3 channel | Q8TDD5 | HEK293 TRPML3-YFP, Fluo-8 calcium fluorescence; 100% = the carbachol control signal | activation, % at 3 µM | 220,000 compounds, 0.29% hits;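 active = activation above its plate's cutoff, the mean activation of the plate's test wells plus 3 SD, cut at about 12% in these data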
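Test system: HEK293 cells stably carrying human TRPML3-YFP; Doses: single dose, 3 µM final nominal compound, 0.3% DMSO final; Schedule: dye loading 1 h 37 °C then 30 min ambient, 125 s read; Technique: Fluo-8 calcium fluorescence; Benchmarks: high control carbachol 87 µM, low control DMSO.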
CHO parental Ca: counter-screen: ATP calcium response change in parental CHO cells; inhibition, % at 5.6 µM; parental CHO-K1, ATP-induced calcium, Fluo-8 fluorescence; 330,000 compounds, 0.63% hits;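 active = inhibition above that plate's mean sample inhibition plus 3 SD, cut at about 26% in these data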
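Material: parental CHO cells / Compound: single nominal dose of 5.6 µM per compound / Signal: Fluo-8 fluorescence / Replicates: singlicate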
Numbers stand for hits; i = inactive; nt = not tested or not shown. Most compounds without a hit are left out; they make up all but 2.5% or so of the library.

SMILES	zfTRPN1 agonist	OX1R antag-1	OX1R antag-2	TRPML3 agonist	CHO parental Ca
CCOC(=O)c1[nH]c(C)c(CN(C(C)=O)c2ccc(OCC)cc2)c1C	i	i	i	i	i
Cc1ccc(NC(=O)CNc2ccc(N3CCOCC3)cc2)cc1S(=O)(=O)N(C)C	i	i	i	i	i
O=C(Nc1ccccc1)c1ccc[n+](Cc2ccc([N+](=O)[O-])cc2)c1	i	i	63	i	i
CCn1c(CSc2nc3ccccc3s2)nc2ccccc21	i	79.2	100.4	i	54.7
Cc1cccc(NC(=O)c2sc3nc4c(c(-c5cccs5)c3c2N)CN(C)CC4)c1	i	i	75.8	i	i
Cc1nn(CC(=O)NCCC2=CCCCC2)c(C)c1S(=O)(=O)N(C)C	nt	i	i	nt	i
O=c1[nH]nc(-c2ccc(F)cc2)cc1Cc1cccs1	i	i	i	i	i
COc1cccc(N=Nc2c(=O)[nH]n3c(C)cc(C)nc23)c1	i	i	64	i	i
CC1(N2CCCCC2)C(=O)c2ccccc2C1=O	i	i	i	i	i
O=C(CC1SC(=O)N(Cc2cccc3ccccc23)C1=O)Nc1nccs1 (centres undefined)	i	i	62	i	i
CC(=O)NC(c1cc(Cl)c2ccccc2c1O)C(C)C (centres undefined)	nt	i	39.9	nt	i
Nc1nonc1-n1nnc(C(=O)N/N=C/c2cccnc2)c1CSc1ccccc1	nt	i	i	nt	i
CC(C)[C@H](NS(=O)(=O)/C=C/c1ccccc1)C(=O)OCC(=O)NC(N)=O	i	i	i	i	i
COc1ccc(-c2ccc3c(c2)S(=O)(=O)c2cccc(C(=O)NCCOc4ccccc4Cl)c2C3=O)cc1OC	nt	i	i	nt	i
CC(C)C[C@H]1CN=C(Nc2ccccc2)N1CCc1ccc(F)cc1	nt	75.1	i	nt	56.7
Cc1cccc(NC(=O)c2ccc([N+](=O)[O-])s2)n1	nt	i	36.4	nt	i
C/C(=N\NC(=O)C(=O)N/N=C(\C)c1cccc(O)c1)c1cccc(O)c1	i	i	58	i	i
O=C(N/N=C/c1cc2c(cc1Br)OCO2)c1ccccn1	i	i	i	i	i
Oc1cc(NCCN2CCOCC2)cc2cccnc12	nt	i	54	nt	i
COc1ccc2c(c1)c(-c1csc(N)n1)c(C)n2C	nt	i	46.2	nt	i
CCCN(CC(=O)Nc1ccccc1OC)C(=O)Cc1ccc2c(c1)CCC2	nt	i	48	nt	i
CCCSc1nnc2nc3c(nn12)c1ccccc1n3C	i	i	66.0	i	i
Cc1cccc(CCN2C(Nc3ccccc3)=NC[C@@H]2CC(C)C)c1	nt	49.5	i	nt	i
CCOC(=O)c1sc(NC(=O)c2cccs2)cc1C	i	i	i	i	i
CCSc1ncnc2c1oc1ccccc12	i	i	i	i	i
SMILES	zfTRPN1 agonist	OX1R antag-1	OX1R antag-2	TRPML3 agonist	CHO parental Ca
CCOC(=O)c1sc(NC(=O)c2ccc(Br)o2)cc1C	i	i	45	i	i
Cc1nn(-c2ccccc2)c(N)c1N=O	i	i	61	i	i
C/C(=N/NC(=O)CNC(=O)c1ccccn1)c1ccc([N+](=O)[O-])cc1	i	i	i	i	i
CC(Sc1nncs1)C(=O)Nc1ccc2c(c1)OCO2 (centres undefined)	i	i	i	i	i
COC(=O)c1ccc(N2CCN(S(=O)(=O)c3ccc4ccccc4c3)CC2)c([N+](=O)[O-])c1	i	i	i	i	38
CCOc1ccc(C(C)=O)cc1COc1cccnc1[N+](=O)[O-]	nt	i	i	nt	i
Cc1cccnc1NC(=O)c1ccc(COc2ccccc2)o1	nt	i	i	nt	i
NC(=O)c1sc2nc3c(c(-c4cccs4)c2c1N)CCCC3	i	nt	nt	i	nt
O=C(O)c1ccc(/C=N/NC(=O)c2cc3c(ccc4ccccc43)o2)cc1	nt	i	i	nt	i
CCOc1cc(C(=O)N(CC)CC(=O)Nc2ccc3c(c2)OCCO3)ccc1OC	nt	i	i	nt	i
CCOc1cc(/C=N/NC(=O)CN2CCOCC2)ccc1OCc1ccc(Cl)cc1	i	i	i	i	i
C=CCN(CC=C)S(=O)(=O)c1ccc(NC(=O)COc2ccccc2OC)cc1	i	i	i	i	37.7
O=C1N=c2ccccc2=C1c1sc(Nc2cccc(O)c2)nc1O	nt	i	54	nt	i
CC(C)CC1=NN2C(=N)/C(=C\c3coc4ccccc4c3=O)C(=O)N=C2S1	i	nt	nt	i	nt
COc1cccc(N2C(=O)CC(NNc3nc4ccccc4s3)C2=O)c1 (centres undefined)	i	i	i	i	i
CC(C)N1CCC2(CC1)N=C(c1ccc3c(c1)OCO3)CC(c1cc(Cl)ccc1O)N2 (centres undefined)	i	68	87	i	i
Cc1cc(Cl)ccc1OCC(=O)Nc1ccccc1NS(=O)(=O)c1cccs1	i	i	40.6	i	i
O=C(O)c1ccccc1Nc1cc(Cl)c2nonc2c1[N+](=O)[O-]	nt	i	61	nt	i
COc1cccc(C(=O)Nc2nnc(-c3ccccc3)s2)c1OC	nt	i	52	nt	i
Cc1ccc(-c2nc3ccccc3[nH]2)cc1NC(=S)NC(=O)c1ccccc1Br	i	i	86.8	i	i
CC(C)(C)CC(C)(C)N=C1NS(=O)(=O)c2cc([N+](=O)[O-])ccc21	i	i	i	i	i
CN(Cc1ccc(Cl)cc1)C(=O)CNC(=O)C12CC3CC(CC(C3)C1)C2	nt	i	i	nt	i
COc1cccc(N=Nc2c(N)[nH]n3c(=O)cc(-c4ccccc4)nc23)c1	i	i	i	i	i
COc1ccc(CCNC2=CC(=O)N(c3ccc(F)cc3)C2=O)cc1	i	i	i	i	39
O=C(c1cc2nc(-c3ccc(F)cc3)cc(C(F)(F)F)n2n1)N1CCCCC1c1cccnc1 (centres undefined)	i	i	i	i	42
SMILES	zfTRPN1 agonist	OX1R antag-1	OX1R antag-2	TRPML3 agonist	CHO parental Ca
CCOc1ccc(C)cc1S(=O)(=O)n1cnc2ccccc21	nt	i	i	nt	i
COc1cc(/C=N/NC(=O)CCn2c3ccccc3c3ccccc32)cc(OC)c1OC	i	i	i	i	i
O=C(C(=O)N1CCCC1)c1c[nH]c2ccccc12	nt	i	i	nt	i
Cc1cccc(NC(=O)c2nc[nH]c2C(=O)NCCCCNC(=O)c2[nH]cnc2C(=O)Nc2cccc(C)c2)c1	nt	i	i	nt	i
CC1CC(C)CN(C(=O)c2cc(S(=O)(=O)N3CCCCC3)ccc2Cl)C1 (centres undefined)	nt	i	i	nt	i
COc1ccccc1C(=O)NC(=O)CSc1nncn1C	nt	i	i	nt	40
Cn1nnnc1NCc1cccc(Cl)c1	i	i	i	i	i
C/C(=C1/C(=O)N(c2ccc([N+](=O)[O-])cc2)N=C1c1ccccc1)N(C)C	31	i	42	i	i
CC(C)C[C@H]1CN=C(N(C)C)N1CCc1cccc(F)c1	nt	i	i	nt	i
Cc1cc(C(=O)OCC(=O)Nc2nc(-c3ccccc3)cs2)c(C)o1	i	i	66	i	i
N#Cc1c(-c2ccc(Cl)cc2)ccn2nc(CCC(=O)O)nc12	i	i	56	i	i

High-throughput results: PubChem, The Scripps Research Institute Molecular Screening Center
